Hits are enriched below; roughly 0.9% of the tested compounds scored in any of these assays.
Calb biofilm kill – mixtures killing C. albicans biofilm | C. albicans biofilm persisters + clotrimazole, fluorescence viability; primary screen in compound mixtures of four per well | inhibition, % at 7.6 µM | 0.02% of 120,000 active | AID 1242;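 active = inhibition above 30.3% in the primary screen of four-compound pools, then above 30% when the compound was retested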;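 also: compounds exposed to preformed 24 h biofilms for 48 h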
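System: C. albicans CAF4-2 wild-type biofilms; Medium: RPMI/MOPS medium, pH 7.0; Reagent: Clotrimazole, 50 µg/mL; Times: biofilm formation 24 h, compound exposure 48 h, 37 °C; Detection: 2-h Alamar Blue fluorescence, 535/590 nm excitation/emission; Evaluation: percent inhibition of biofilm viability.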
S1P4 ag – human S1P4 receptor agonism | O95977 | S1P4-expressing cell line, agonist reporter assay | activation, % at 4.98 µM | 0.35% of 220,000 active | AID 1509; in the data active = activation above about 11%
S1P4 antag – human S1P4 receptor antagonism; S1P4-expressing cells, antagonist mode, reporter read-out; inhibition, % at 4.98 µM; AID 1510; 0.26% of 220,000 active; O95977; in the data active = inhibition above about 29%
S1P3 antag – blocks the human S1P3 receptor. AID 485. CHO S1P3 NFAT-BLA reporter, FRET fluorescence, antagonist mode. inhibition, % at 4.98 µM. Q99500. 0.27% of 170,000 active;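 active = inhibition above the plate cutoff, the mean inhibition of test wells on that plate plus 3 SD, cut at about 28% in these data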;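 also: cells challenged with S1P at its EC80 of 0.8 µM; blue over green emission ratio from cleaved BLA substrate after 4 h stimulation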
MDM2 E3 inh – inhibitors of human Mdm2 E3 ubiquitin ligase | Q00987 | cell-based MDM2 ubiquitination luciferase reporter, 2 h; 0 = plate control, 100 = twice control, blank-subtracted | 0.11% of 210,000 active | signal enhancement, % at 5 µM | AID 1230;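 active = signal enhancement of 30% or more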;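 also: luminescence tracks abundance of the self-degrading MDM2-luciferase fusion protein; higher signal means inhibition of MDM2 E3 ligase activity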
Target sequence (Q00987 whole entry, looked up, the tested form may be a part): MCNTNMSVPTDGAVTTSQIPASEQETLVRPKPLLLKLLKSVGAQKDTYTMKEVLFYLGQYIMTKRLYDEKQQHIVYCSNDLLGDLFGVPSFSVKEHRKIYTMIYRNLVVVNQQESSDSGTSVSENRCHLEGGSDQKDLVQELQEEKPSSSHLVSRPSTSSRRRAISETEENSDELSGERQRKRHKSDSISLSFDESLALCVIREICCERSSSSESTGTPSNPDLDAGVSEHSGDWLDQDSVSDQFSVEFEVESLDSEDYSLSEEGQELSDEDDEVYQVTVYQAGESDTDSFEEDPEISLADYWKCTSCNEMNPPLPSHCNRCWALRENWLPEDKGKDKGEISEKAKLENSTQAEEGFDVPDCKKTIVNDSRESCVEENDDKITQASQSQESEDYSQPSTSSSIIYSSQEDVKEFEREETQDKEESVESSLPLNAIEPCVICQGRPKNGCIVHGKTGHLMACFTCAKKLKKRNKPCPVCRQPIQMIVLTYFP
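Buffer or medium: Cells held in DMEM | Assay system: Stable mammalian line carrying autodegrading MDM2–luciferase fusion reporter | Quantity: 2000 cells/well | Times: 4 h settle plus 2 h compound, 37 °C | Doses: One concentration, 5 µM, with 0.2% DMSO | Technique: Luminescence with SteadyLite reagent, 15 min at room temperature | Benchmarks: Plate controls and plate blanks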
Hits are given with their value; 0 = inactive; - = not tested or not shown.

SMILES | Calb biofilm kill | S1P4 ag | S1P4 antag | S1P3 antag | MDM2 E3 inh
CCn1c(CNC(=O)Cc2ccc(OC)cc2)nnc1SCC(=O)Nc1nccs1 | - | 0 | 0 | 60.5 | 0
COc1cc(/C=C2\COC/C(=C\c3cc(OC)c(OC)c(OC)c3)C2=O)cc(OC)c1OC | 0 | 0 | 0 | 0 | 69.2
CCOC(=O)C1=C(c2ccccc2)O/C(=C(/C#N)C(F)(F)F)S1 | - | 0 | 0 | - | 68.2
Nc1ccn([C@@H]2O[C@H](CO)[C@@H](O)[C@@H]2O)c(=O)n1 | 0 | 11.5 | 0 | 0 | -
O=C(CSc1nnnn1C1CC2CCC1C2)Nc1ccnc2ccccc12 (centres undefined) | - | 0 | 0 | 64.2 | 0
CCCCOc1ccc(S(=O)(=O)Nc2cc(OC)ccc2OC)cc1 | - | 0 | 0 | 54.6 | 0
O=C(c1ccccc1)c1ccccc1C(=O)N1CCN(C(=O)c2ccccc2)CC1 | 0 | 0 | 0 | 0 | 0
CCCNC(=O)c1nnsc1S(=O)(=O)c1ccc(Cl)cc1 | 34.1 | 0 | 63.9 | 0 | 0
COC(=O)[C@@]1(Cc2ccc(OC)cc2)[C@@H]2C(=CC(=O)[C@H]2CC(=O)C(=O)N(C)C)CN1C(=O)c1ccccc1 | 0 | 0 | 0 | 0 | -
Cc1ccc(/C=C2/NC(=O)N(Cc3ccc(Br)cc3)C2=O)o1 | 0 | 0 | 0 | 0 | 31.8
Cc1nnc(SCCN2CCOCC2)c2nn(-c3ccccc3F)c(C)c12 | 0 | 0 | 0 | 0 | 78.8
Cc1nn(CCCC(=O)NCc2ccccc2)c(C)c1[N+](=O)[O-] | 0 | 0 | 0 | 0 | 40.1
COc1ccc2[nH]c3c4c(ccc3c2c1)C(=O)C=CC4=O | 0 | 0 | 0 | 0 | 32.0
CC(=O)Nc1ccc(S(=O)(=O)N2CCN=C2SCc2cccnc2)cc1 | 0 | 0 | 0 | 0 | 32.3
COc1ccc(NC(=S)NCCCN2CCOCC2)cc1 | 0 | 0 | 0 | 0 | 0
COc1ccc(C)cc1NC(=O)C(OC(=O)CNC(=O)c1cc(C)cc(C)c1)c1ccccc1 (centres undefined) | 0 | 0 | 0 | 0 | 67.2
Cc1nn(Cc2ccc([N+](=O)[O-])cc2)c(=O)n1-c1c(F)cccc1F | - | 0 | 0 | - | 0
Cc1ccc(C)c(C(=O)CN2C(=O)CCC2=O)c1 | - | 0 | 0 | 75.2 | 0
CC(=O)Cc1nsc(Nc2ccc(Cl)cc2)n1 | 0 | 0 | 0 | 0 | 0
CC(C)C(=O)N1CCN(c2ccc(NC(=O)c3ccc(Br)o3)cc2)CC1 | - | 0 | 0 | 0 | 0
CCCNC(=O)c1nnsc1S(=O)c1ccc(Cl)cc1 (centres undefined) | 0 | 0 | 76.7 | 0 | 0
CCOC(=O)c1sc2nc(NC(=O)c3cccs3)sc2c1C | - | - | - | 69.7 | -
Nc1nc2c([N+](=O)[O-])cccc2s1 | 0 | 0 | 0 | 0 | 0
CCCC(=O)Nc1cc(C)c(NC(=O)C23CC4CC(CC(C4)C2)C3)cn1 | - | 0 | 0 | 0 | 0
COC(=O)c1cc2c(=O)n3ccccc3nc2n(C(C)C)c1=N | - | 12.2 | 0 | 0 | -
SMILES | Calb biofilm kill | S1P4 ag | S1P4 antag | S1P3 antag | MDM2 E3 inh
O=C(O)CCS(=O)(=O)c1nc(-c2cccs2)cc(C(F)(F)F)n1 | - | 0 | 0 | - | 0
CCn1c(CNC(=O)Cc2ccc(OC)cc2)nnc1SCC(=O)Nc1ccc(C(=O)O)cc1 | 0 | 0 | 0 | 0 | 0
COc1ccc(-c2nc(-c3ccccc3OC)no2)cc1OC | - | 0 | 0 | 54.0 | 0
COC(=O)C1=C(N)Oc2cc(C)n(C)c(=O)c2C1c1ccc(Cl)cc1 (centres undefined) | - | 0 | 0 | 70.7 | 0
CCOC(=O)c1cc2c(=O)n3ccccc3nc2n(CC2CCCO2)c1=NC(C)=O (centres undefined) | - | 17.9 | 0 | - | -
CCN(CC(=O)Nc1ccc(N2CCOCC2)cc1)Cc1nc2ccccc2c(=O)[nH]1 | - | 0 | 0 | - | 38.8
COc1ccc(C(=O)Nc2cccc(C)c2)cc1S(=O)(=O)N1CCOCC1 | - | 0 | 0 | 0 | 0
CCn1c(CNc2ccccc2Cl)nnc1SCC(=O)NCc1ccccc1 | - | 0 | 0 | 69.5 | 0
Cc1nnc(Cl)c2nn(-c3ccccc3F)c(C)c12 | 0 | 0 | 0 | 0 | 0
COc1ccc(CCN(CC(=O)NC(C)(C)C)C(=O)Cn2nnc(-c3ccc(C)o3)n2)cc1OC | 0 | 0 | 0 | 0 | 0
COc1ccc(Nc2nc(C(=O)N3CCc4ccccc4C3)cs2)cc1 | 0 | 0 | 0 | 0 | 33.1
COc1ccc2[nH]c(C(=O)O)c(CCNC(C)=O)c2c1 | - | 0 | 0 | 0 | 40.0
CN(C)c1ccc(C(=O)Nc2nc3c(s2)CCCC3)cc1 | - | 0 | 0 | 90.2 | 0
CC(=O)NC(C)C(c1cccs1)N1CCN(c2ccccc2)CC1 (centres undefined) | - | 0 | 0 | 63.6 | 0
COc1cccc(CN(Cc2ccco2)C(c2ccc(F)cc2)c2nnnn2C(C)(C)C)c1 (centres undefined) | - | 0 | 0 | 64.3 | 0
Cc1cc2cc(C)c(SCC(=O)NCc3ccco3)nc2cc1C | 0 | 0 | 0 | 0 | 30.9
CCOC(=O)c1c(C)nc2ccccn12 | - | 0 | 0 | 70.5 | 0
CCn1c(=N)c(C(=O)OC)cc2c(=O)n3ccccc3nc21 | - | - | - | 0 | -
CC(NC(=O)c1cnc2n(c1=O)CCS2)c1ccccc1 (centres undefined) | - | 0 | 0 | 0 | 0
Cc1nn(-c2nnc(NCc3ccccc3)nn2)c(C)c1Br | 0 | 0 | 0 | 0 | 33.9
COc1cc(C2=NOC(C(=O)NC3CCCCC3)C2)cc(OC)c1OC (centres undefined) | - | 0 | 0 | 96.2 | 0
Cc1cc(OCc2cn3cccnc3n2)ccc1Cl | 0 | 0 | 0 | 0 | 0
CN1CCN(C(=S)Nc2cc([N+](=O)[O-])ccc2Cl)CC1 | 0 | 0 | 0 | 0 | 30.9
CC(C)=CC1C(C(=O)Nc2ccc(Br)cn2)C1(C)C (centres undefined) | - | 0 | 0 | 70.9 | 0
CCOC(=O)C1=C(c2ccccc2)O/C(=C(\C(=O)OC)C(F)(F)F)S1 | - | 0 | 0 | - | 0
SMILES | Calb biofilm kill | S1P4 ag | S1P4 antag | S1P3 antag | MDM2 E3 inh
CCOc1ccc(S(=O)(=O)N2Cc3ccccc3CC2C(=O)O)cc1 (centres undefined) | 0 | 0 | 0 | 0 | -
O=C(Sc1cccc2cccnc12)c1ccc(F)cc1 | 0 | 0 | 98.5 | 0 | 0
CCOc1ccc(NC(=S)NCCCN2CCOCC2)cc1 | 0 | 0 | 0 | 0 | 34.4
O=C(Nc1cccc2ccccc12)c1cc2c(cc1Br)OCO2 | 0 | 0 | 0 | 0 | 0
CN(c1nnc(N)s1)C1CCCCC1 | 0 | 0 | 0 | 94.8 | -
CN(C)c1cc(C(F)(F)F)nc(-c2ccccn2)n1 | - | 0 | 0 | - | 31.1
CC(C)(Cl)C1Cc2cc3ccc(=O)oc3cc2O1 (centres undefined) | - | 0 | 0 | - | 0
COc1cccc(-n2c(SCC(=O)N3CCOCC3)nnc2-c2c[nH]c3ccccc23)c1 | - | 0 | 0 | 52.6 | 0
COC(=O)c1ccc(NC(=O)CCN2C(=O)CSC2=O)cc1 | 0 | 0 | 0 | 0 | 0
C/C=C/C(=O)OCC(=O)Nc1ccc(C)c(S(=O)(=O)N(C)C)c1 | 0 | 0 | 0 | 0 | 0
O=S(=O)(CC(O)CS(=O)(=O)c1ccc(Cl)cc1)c1ccccc1 (centres undefined) | 0 | 0 | 0 | 0 | 0
Cc1c(C(=O)NNC(=S)Nc2cccc(Cl)c2)nnn1-c1ccccc1 | 0 | 0 | 0 | 0 | 0
Cc1cc(NC(=O)C2CC2)ncc1NC(=O)C12CC3CC(CC(C3)C1)C2 | - | 0 | 0 | - | 30.1
